Source: ChEMBL document CHEMBL4304816, “A Novel Biphenyl-based Chemotype of Retinoid X Receptor Ligands Enables Subtype and Heterodimer Preferences” (ACS Med Chem Lett, 2019)
Active and inactive are the calls of the source. The rule behind the calls is not given here.

Key:
Format in all cases: cell-based
[1] = target: T1, Retinoic acid receptor gamma (Homo sapiens) (UniProt P13631); test: Agonist activity at Gal4-LBD fused RARgamma (unknown origin) expressed in HEK293T cells after at 10 uM 14 to 16 hrs by dual-Glo luciferase assay
T1 sequence (whole entry): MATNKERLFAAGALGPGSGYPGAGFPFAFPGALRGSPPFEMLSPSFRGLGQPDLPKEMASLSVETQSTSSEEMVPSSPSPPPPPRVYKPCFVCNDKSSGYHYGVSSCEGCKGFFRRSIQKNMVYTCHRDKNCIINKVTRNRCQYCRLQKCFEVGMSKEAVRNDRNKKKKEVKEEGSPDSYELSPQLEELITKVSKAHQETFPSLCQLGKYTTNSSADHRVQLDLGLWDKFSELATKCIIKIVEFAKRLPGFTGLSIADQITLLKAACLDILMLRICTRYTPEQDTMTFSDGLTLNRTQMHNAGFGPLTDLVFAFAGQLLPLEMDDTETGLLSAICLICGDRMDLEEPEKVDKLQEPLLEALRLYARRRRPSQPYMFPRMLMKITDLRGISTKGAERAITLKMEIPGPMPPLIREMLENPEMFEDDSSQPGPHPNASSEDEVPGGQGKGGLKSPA
Procedure, shortened: (§1)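 Gal4-hybrid reporter gene selectivity panel of related nuclear receptors (PPARα/β/γ, RARα/β/γ) in HEK293T cells. Activity is read as mean fold activation versus 0.1% DMSO vehicle, n ≥ 2.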

[2] = target: T2, Retinoic acid receptor RXR-beta (Homo sapiens, UniProt P28702); test: Agonist activity at Gal4-LBD fused RXRbeta (unknown origin) expressed in HEK293T cells after 14 to 16 hrs by dual-Glo luciferase assay
T2 sequence (P28702 whole entry): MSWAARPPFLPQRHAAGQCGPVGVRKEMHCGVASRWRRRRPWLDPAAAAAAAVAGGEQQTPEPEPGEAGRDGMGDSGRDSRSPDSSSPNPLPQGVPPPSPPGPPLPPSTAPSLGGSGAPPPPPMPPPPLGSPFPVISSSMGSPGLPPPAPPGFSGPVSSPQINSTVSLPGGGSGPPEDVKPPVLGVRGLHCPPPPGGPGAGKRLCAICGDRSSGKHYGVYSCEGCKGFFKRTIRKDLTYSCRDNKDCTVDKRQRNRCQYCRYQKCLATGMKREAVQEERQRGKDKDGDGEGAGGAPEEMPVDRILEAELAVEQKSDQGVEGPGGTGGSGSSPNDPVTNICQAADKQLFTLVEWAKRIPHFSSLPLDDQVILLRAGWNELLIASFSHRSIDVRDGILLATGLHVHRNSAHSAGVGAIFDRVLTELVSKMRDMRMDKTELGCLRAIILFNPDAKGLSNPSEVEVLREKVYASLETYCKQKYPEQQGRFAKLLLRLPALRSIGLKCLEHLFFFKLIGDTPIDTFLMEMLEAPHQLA
Procedure, shortened: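 Gal4-hybrid RXRα/β/γ reporter gene assays in HEK293T cells. Fold activation is the maximal fold activation versus 0.1% DMSO.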

[3] = target: T3, Retinoic acid receptor beta (Homo sapiens) (UniProt P10826); test: Agonist activity at Gal4-LBD fused RARbeta (unknown origin) expressed in HEK293T cells at 10 uM after 14 to 16 hrs by dual-Glo luciferase assay; procedure, shortened: as §1
T3 sequence (whole entry): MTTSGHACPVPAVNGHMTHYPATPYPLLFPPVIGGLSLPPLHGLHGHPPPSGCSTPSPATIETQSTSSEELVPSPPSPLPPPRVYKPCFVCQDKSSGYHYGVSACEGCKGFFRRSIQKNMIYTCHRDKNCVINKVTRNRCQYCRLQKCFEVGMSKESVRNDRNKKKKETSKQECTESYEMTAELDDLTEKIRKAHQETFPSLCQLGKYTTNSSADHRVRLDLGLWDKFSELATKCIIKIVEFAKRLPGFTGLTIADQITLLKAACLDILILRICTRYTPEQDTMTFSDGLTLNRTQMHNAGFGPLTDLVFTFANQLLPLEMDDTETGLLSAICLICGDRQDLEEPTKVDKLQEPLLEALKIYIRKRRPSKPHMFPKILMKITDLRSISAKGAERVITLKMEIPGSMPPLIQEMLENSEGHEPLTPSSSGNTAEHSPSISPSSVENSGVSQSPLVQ

[4] = target: T4, Peroxisome proliferator-activated receptor alpha (Homo sapiens) (UniProt Q07869); test: Agonist activity at Gal4-LBD fused PPARalpha (unknown origin) expressed in HEK293T cells at 10 uM after 14 to 16 hrs by dual-Glo luciferase assay; procedure, shortened: as §1
T4 sequence (whole entry): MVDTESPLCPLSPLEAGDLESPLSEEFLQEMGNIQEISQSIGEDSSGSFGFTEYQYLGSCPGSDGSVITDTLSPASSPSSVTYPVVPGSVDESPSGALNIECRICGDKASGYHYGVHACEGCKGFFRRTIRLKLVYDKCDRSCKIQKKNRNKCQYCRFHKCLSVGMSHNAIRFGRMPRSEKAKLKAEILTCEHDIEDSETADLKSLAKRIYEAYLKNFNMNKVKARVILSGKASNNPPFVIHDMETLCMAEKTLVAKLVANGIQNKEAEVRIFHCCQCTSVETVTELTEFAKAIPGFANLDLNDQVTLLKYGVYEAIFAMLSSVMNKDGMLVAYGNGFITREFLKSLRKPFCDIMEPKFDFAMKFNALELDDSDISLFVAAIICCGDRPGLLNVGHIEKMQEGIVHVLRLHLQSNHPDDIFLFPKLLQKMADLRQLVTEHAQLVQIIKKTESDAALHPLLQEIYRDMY

[5] = target: T5, Peroxisome proliferator-activated receptor gamma (Homo sapiens) (UniProt P37231); test: Agonist activity at Gal4-LBD fused PPARgamma (unknown origin) expressed in HEK293T cells at 10 uM after 14 to 16 hrs by dual-Glo luciferase assay; procedure, shortened: as §1
T5 sequence (whole entry): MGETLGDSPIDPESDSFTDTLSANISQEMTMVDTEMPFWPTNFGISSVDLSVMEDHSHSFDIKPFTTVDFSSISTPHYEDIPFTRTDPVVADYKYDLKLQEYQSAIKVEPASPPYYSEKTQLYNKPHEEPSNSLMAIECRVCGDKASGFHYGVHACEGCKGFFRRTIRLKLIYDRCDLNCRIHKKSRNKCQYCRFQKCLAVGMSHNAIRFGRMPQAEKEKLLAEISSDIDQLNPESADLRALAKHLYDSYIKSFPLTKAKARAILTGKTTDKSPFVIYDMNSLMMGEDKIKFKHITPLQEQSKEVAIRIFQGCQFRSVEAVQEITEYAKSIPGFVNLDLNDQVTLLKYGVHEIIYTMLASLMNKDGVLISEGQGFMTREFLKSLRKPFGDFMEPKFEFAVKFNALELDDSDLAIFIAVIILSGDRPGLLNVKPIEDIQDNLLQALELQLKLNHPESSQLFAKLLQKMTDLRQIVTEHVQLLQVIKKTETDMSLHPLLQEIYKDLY

| Activity [1] | EC50 [2] | Activity [3] | Activity [4] | Activity [5] | SMILES |
| --- | --- | --- | --- | --- | --- |
| Active | 0.29 µM | Active | Active | Active | Cc1cc(-c2cc(C(F)(F)F)cc(C(F)(F)F)c2)ccc1CC(=O)O |
| Active | 6.6 µM | Active | Active | Active | Cc1cc(-c2cc(C(C)(C)C)cc(C(C)(C)C)c2)ccc1C(=O)O |
| – | 12 µM | – | – | – | Cc1cc(-c2ccc(C(=O)O)cc2)cc(C(C)(C)C)c1 |
